The text below walks through data of ChEMBL document CHEMBL1138361, “4-acyl-1-(4-aminoalkoxyphenyl)-2-ketopiperazines as a novel class of non-brain-penetrant histamine H3 receptor antagonists” (J Med Chem, 2007).

A short description of data set [1]: AUC in Beagle dog at 2.0 mg/kg, po. It is filed as ADME, organism-based, Canis lupus familiaris. On the set-up: dose 2 mg/kg, route oral. Particulars: plasma. An outline of the steps: (§1)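 Single iv and oral doses given to male CD Sprague-Dawley rats (1 mg/kg iv, 3 mg/kg po) and male Beagle dogs (1 mg/kg iv, 2 mg/kg po). Vehicle was a DMSO-PEG 200-water (5:45:50) solution. Serial and terminal blood samples were taken at time points up to 7, 12 or 24 h postdose.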

Data set [2] can be described thus: Tmax in CD Sprague-Dawley rat at 1.0 mg/kg, iv. The data set is classed as ADME, organism-based. More on the design: dose 1 mg/kg, route intravenous. Particulars: in vivo. An outline of the steps: as §1
Data set [3] can be described thus: Tmax in Beagle dog at 1.0 mg/kg, iv. The data set is classed as ADME, organism-based, Canis lupus familiaris. More on the design: dose 1 mg/kg, route intravenous. Conditions: in vivo. The method, boiled down:
as §1

The nature of data set [4]: Cmax in Beagle dog at 1.0 mg/kg, iv. It is filed as ADME, organism-based, Canis lupus familiaris. On the set-up: dose 1 mg/kg, route intravenous. Particulars: in vivo. The method, boiled down:
as §1

Data set [5] in a line: Clearance in CD Sprague-Dawley rat at 1.0 mg/kg, iv. It is filed as ADME, organism-based. More on the design: dose 1 mg/kg, route intravenous. Particulars: in vivo. An outline of the steps:
as §1

Data set [6] can be described thus: Cmax in Beagle dog at 2.0 mg/kg, po. It is filed as ADME, organism-based, Canis lupus familiaris. On the set-up: dose 2 mg/kg, route oral. Particulars: in vivo. An outline of the steps: as §1
Data set [7] can be described thus: Volume of distribution in Beagle dog at 1.0 mg/kg, iv. It is filed as ADME, organism-based, Canis lupus familiaris. Conditions: in vivo. On the set-up: dose 1 mg/kg, route intravenous. An outline of the steps:
as §1

A short description of data set [8]: Volume of distribution in CD Sprague-Dawley rat at 1.0 mg/kg, iv. Particulars: in vivo. On the set-up: dose 1 mg/kg, route intravenous. It is filed as ADME, organism-based. The method, boiled down: as §1
Data set [9] in a line: Clearance in Beagle dog at 1.0 mg/kg, iv. The data set is classed as ADME, organism-based, Canis lupus familiaris. On the set-up: dose 1 mg/kg, route intravenous. Particulars: in vivo. An outline of the steps:
as §1

Data set [10] is described as follows: Partition coefficient, log D at pH 7.4. It is filed as physicochemical. Particulars: octanol/water. The method, boiled down: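 Compound in phosphate buffer was shaken with buffer-saturated octanol (3 × 50 inversions). Phases were separated by centrifugation at 300g for 15 min. Both phases were quantified by HPLC, and log D was calculated from peak areas normalized to injection volume.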

Data set [11] can be described thus: Cmax in CD Sprague-Dawley rat at 1.0 mg/kg, iv. The data set is classed as ADME, organism-based. More on the design: dose 1 mg/kg, route intravenous. Particulars: in vivo. The method, boiled down:
as §1

Data set [12] is described as follows: Tmax in Beagle dog at 2.0 mg/kg, po. It is filed as ADME, organism-based, Canis lupus familiaris. On the set-up: dose 2 mg/kg, route oral. Conditions: in vivo. The method, boiled down:
as §1

The nature of data set [13]: AUC in CD Sprague-Dawley rat at 3.0 mg/kg, po. The data set is classed as ADME, organism-based. More on the design: dose 3 mg/kg, route oral. Conditions: plasma. The method, boiled down:
as §1

Data set [14] can be described thus: Ratio of drug level in brain to blood in CD Sprague-Dawley rat at 1 mg/kg, iv after 5 mins. It is filed as ADME, organism-based. More on the design: dose 1 mg/kg, route intravenous. Conditions: brain and blood. An outline of the steps: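 Male CD Sprague-Dawley rats were dosed iv in DMSO-PEG 200-water (5:45:50). Blood and brain were collected 5 min postdose under terminal isoflurane anesthesia. Blood was protein-precipitated; brain was homogenized and extracted. Parent drug was quantified by LCMS/MS.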

Data set [15] is described as follows: Half life in CD Sprague-Dawley rat at 1.0 mg/kg, iv. More on the design: dose 1 mg/kg, route intravenous. Particulars: in vivo. It is filed as ADME, organism-based. An outline of the steps:
as §1

The nature of data set [16]: Half life in Beagle dog at 1.0 mg/kg, iv. The data set is classed as ADME, organism-based, Canis lupus familiaris. On the set-up: dose 1 mg/kg, route intravenous. Conditions: in vivo. An outline of the steps:
as §1

Data set [17] can be described thus: AUC in Beagle dog at 1.0 mg/kg, iv. More on the design: dose 1 mg/kg, route intravenous. It is filed as ADME, organism-based, Canis lupus familiaris. Conditions: plasma. The method, boiled down: as §1
Data set [18] in a line: AUC in CD Sprague-Dawley rat at 1.0 mg/kg, iv. The data set is classed as ADME, organism-based. On the set-up: dose 1 mg/kg, route intravenous. Particulars: plasma. An outline of the steps: as §1
The nature of data set [19]: Cmax in CD Sprague-Dawley rat at 3.0 mg/kg, po. The data set is classed as ADME, organism-based. More on the design: dose 3 mg/kg, route oral. Particulars: in vivo. An outline of the steps: as §1
Data set [20] can be described thus: Oral bioavailability in Beagle dog at 2.0 mg/kg, po. It is filed as ADME, organism-based, Canis lupus familiaris. Particulars: in vivo. An outline of the steps: as §1
The nature of data set [21]: Tmax in CD Sprague-Dawley rat at 3.0 mg/kg, po. It is filed as ADME, organism-based. Conditions: in vivo. On the set-up: dose 3 mg/kg, route oral. An outline of the steps: as §1
Data set [22] is described as follows: Tmax in CD Sprague-Dawley rat at 2.9 mg/kg, po. It is filed as ADME, organism-based. Conditions: in vivo. On the set-up: dose 2.9 mg/kg, route oral.
Data set [23] is described as follows: Oral bioavailability in CD Sprague-Dawley rat at 2.9 mg/kg, po. The data set is classed as ADME, organism-based. Conditions: in vivo.
Data set [24] can be described thus: Cmax in CD Sprague-Dawley rat at 2.9 mg/kg, po. The data set is classed as ADME, organism-based. More on the design: dose 2.9 mg/kg, route oral. Conditions: in vivo.
A short description of data set [25]: AUC in CD Sprague-Dawley rat at 2.9 mg/kg, po. The data set is classed as ADME, organism-based. On the set-up: dose 2.9 mg/kg, route oral. Conditions: plasma.
The nature of data set [26]: Oral bioavailability in CD Sprague-Dawley rat at 3.0 mg/kg, po. Particulars: in vivo. It is filed as ADME, organism-based. The method, boiled down: as §1

Usually AUC stands for the area under the concentration-time curve, a measure of exposure. A lower AUC goes with low exposure. What is called Tmax is the time at which the peak concentration occurs. Broadly, the Cmax is the maximum level reached in the sampled fluid or tissue. As a reminder, the clearance is the rate of elimination divided by the concentration. As a reminder, the Vd is a proportionality between amount in the body and measured concentration, not a real space. A lower Vd goes with confinement near the circulation. One may read the logD as the decadic logarithm of the distribution of all forms, ionised or not, between an organic phase and buffer at a given pH. A high value points to higher lipophilicity. What is called Kp is tissue or fluid exposure divided by exposure in the circulation. Usually half-life stands for how long it takes for the measured level to halve. Low values mean rapid decline, high ones slow decline. A word on the bioavailability: it is dose-corrected exposure relative to a reference, in per cent. On to `N#Cc1ccc(C(=O)N2CCN(c3ccc(OC4CCN(C5CCC5)CC4)cc3)C(=O)C2)cc1.O=CO`, for which the AUC in [1] came out at 1540 ng·h/mL; in [13] it was 1150 ng·h/mL; in data set [17], 1100 ng·h/mL; in data set [18], 601 ng·h/mL. Moreover, the Tmax stood at 4.8 min in [2], 4.8 min in [3], 1 h in data set [12] and 1 h in data set [21]. Moreover, the Cmax in [4] came out at 419 ng/mL; in [6], 294 ng/mL; in [11], 350 ng/mL; in data set [19] it was 149 ng/mL. In addition, the clearance turned out to be 27 mL/min/kg in [5] and 15 mL/min/kg in data set [9]. Further, the values for the Vd in data set [7] and in [8] were 2.3 L/kg and 2.2 L/kg, respectively. The molecule also yielded a logD in data set [10] of 0.38. Besides, the Kp at 5 min in data set [14] was 0.2. For the same molecule, the half-life was 1.4 h in data set [15] and 2.3 h in data set [16]. Moreover, the bioavailability in data set [20] was determined as 69%.

In the case of `Cl.O=C(c1ccc(F)cc1)N1CCN(c2ccc(OC3CCN(C4CCC4)CC3)cc2)C(=O)C1`, the Tmax came out at 4.8 min in data set [2] and 2 h in data set [22]. In data set [5], this molecule yielded a clearance of 18 mL/min/kg. This molecule returned a Vd in [8] of 2.5 L/kg. Further, the logD in [10] came to 0.9. Moreover, the Cmax in [11] worked out at 337 ng/mL; in [24], 91 ng/mL. In addition, in data set [15], the half-life is 2 h. The molecule further returned a bioavailability in data set [23] of 35%. The AUC in [18] came out at 837 ng·h/mL; in [25], 760 ng·h/mL.

As to `O=C(c1ccc(F)cc1)N1CCN(c2ccc(OCCCN3CCCCC3)cc2)C(=O)C1.O=CO`, the AUC in data set [1] was determined as 3090 ng·h/mL; in data set [13] it was 805 ng·h/mL; in [17], 1570 ng·h/mL; in data set [18], 437 ng·h/mL. Further, the Tmax was determined as 4.8 min in data set [2], 4.8 min in [3], 0.75 h in data set [12] and 3 h in [21]. Besides, the Cmax in data set [4] came out at 530 ng/mL; in data set [6], 400 ng/mL; in data set [11], 300 ng/mL; in data set [19], 155 ng/mL. The molecule also yielded a clearance in [5] of 37 mL/min/kg. Further, the Vd in data set [8] stood at 2.4 L/kg. In addition, in [10], the logD stood at 0.12. For the same molecule, the Kp at 5 min in [14] stood at 0.3. This molecule also had a half-life in [15] of 1.5 h. The bioavailability in data set [26] is 61%; in data set [20], 86%.

With `C[C@@H]1CCCN1CCCOc1ccc(N2CCN(C(=O)c3ccc(F)cc3F)CC2=O)cc1.O=CO`, the AUC in data set [1] was 4800 ng·h/mL; in [13], 753 ng·h/mL; in data set [17], 2160 ng·h/mL; in data set [18], 682 ng·h/mL. In addition, the Tmax turned out to be 4.8 min in [2], 4.8 min in data set [3], 4 h in [12] and 4 h in data set [21]. For the same molecule, the Cmax in [4] came out at 414 ng/mL; in data set [6] it was 734 ng/mL; in data set [11], 291 ng/mL; in [19] it was 109 ng/mL. The values for the clearance in data set [5] and in [9] were 31 mL/min/kg and 6.5 mL/min/kg, respectively. The Vd worked out at 2.3 L/kg in data set [7] and 2 L/kg in data set [8]. The molecule also registered a logD in data set [10] of -0.08. In addition, the Kp at 5 min in data set [14] came to 0.2. In addition, the half-life in [15] was 1.1 h; in data set [16] it was 4.3 h. Besides, the figures for the bioavailability in [26] and in data set [20] were 48% and 100%, respectively.
